{"source": "ChEMBL document CHEMBL2163188", "about": "“Discovery of piragliatin--first glucokinase activator studied in type 2 diabetic patients” (J Med Chem, 2012)", "target": "T1, Hexokinase-4 (Homo sapiens) (UniProt P35557)", "T1 sequence (whole entry)": "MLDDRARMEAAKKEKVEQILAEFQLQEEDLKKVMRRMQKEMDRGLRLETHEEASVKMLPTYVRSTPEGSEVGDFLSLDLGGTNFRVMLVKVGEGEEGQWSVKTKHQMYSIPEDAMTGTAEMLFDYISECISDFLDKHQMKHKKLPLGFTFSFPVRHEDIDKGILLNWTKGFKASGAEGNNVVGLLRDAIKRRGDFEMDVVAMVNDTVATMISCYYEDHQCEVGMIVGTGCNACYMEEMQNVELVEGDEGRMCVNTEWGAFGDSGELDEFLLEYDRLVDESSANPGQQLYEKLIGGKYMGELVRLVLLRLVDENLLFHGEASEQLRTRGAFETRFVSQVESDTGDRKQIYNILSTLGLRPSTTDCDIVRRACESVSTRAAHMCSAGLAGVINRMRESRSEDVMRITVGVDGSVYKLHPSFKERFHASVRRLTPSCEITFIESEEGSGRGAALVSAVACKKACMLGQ", "assay": "Activation of human recombinant glucokinase assessed as concentration required for 1.5 fold increase in enzymatic activity", "outline": "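Human recombinant GK; activator at fixed concentrations from ∼0.010 to 30 μM, each in duplicate, with glucose held at 5 mM. SC1.5 is the activator concentration giving a 1.5-fold rise in enzymatic activity over untreated GK. Assay CV was about 15%.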", "data": [{"smiles": "CS(=O)(=O)c1ccc(C(CC2CCCC2)C(=O)Nc2nccs2)cc1[N+](=O)[O-]", "note": "(racemic)", "values": [{"measurement": "Activity", "value": 0.065, "unit": "µM"}]}]}
